Laboratory results from ChEMBL document CHEMBL1770087, “Novel 3-chlorooxazolidin-2-ones as antimicrobial agents” (Bioorg Med Chem Lett, 2011).
Converted amounts (≈) assume the structure as drawn.

What was measured:
[1] = Therapeutic index, ratio of CT50 for mouse L929 cells to Escherichia coli ATCC 25922; assay type: cell-based; conditions: pooled result: one value given for 2 cell lines, strains, targets or settings, read-out: TI
[2] = Therapeutic index, ratio of CT50 for mouse L929 cells to Candida albicans ATCC 10231; assay type: cell-based; conditions: read-out: TI
Method in brief: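 Antifungal index is the L929 CT50 (1 h exposure, overnight recovery, Dojindo viability) divided by the MFC against C. albicans. MFC is from a modified CLSI M26-A method: phosphate-buffered saline pH 7 in place of Mueller–Hinton broth, 1 h compound residence.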

Staphylococcus aureus = experiment: Antibacterial activity against Staphylococcus aureus ATCC 29213 at pH 7 by CLSI M26A method; assay type: functional
Method in brief: (§1)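 Modified CLSI M26-A bactericidal method in which phosphate-buffered saline (pH 7) replaced Mueller–Hinton broth and compound contact was cut to 1 h. The read-out was the minimum bactericidal concentration (MBC).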

[3] = Cytotoxicity against mouse L929 cells after 1 hr at pH 4 by Dojindo cell proliferation assay; assay type: cell-based
Method in brief: (§2)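 L929 mouse fibroblasts exposed to test article for 1 h in test solution at pH 7, or at pH 4 where flagged. Compound then removed and cells incubated overnight. Viability read with Dojindo cell proliferation assay; CT50 reported in mM.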

Candida albicans = experiment: Antifungal activity against Candida albicans ATCC 10231 at pH 7 by CLSI M26A method; assay type: functional
Method in brief: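 Modified CLSI M26-A method with phosphate-buffered saline (pH 7) in place of Mueller–Hinton broth and compound contact shortened to 1 h. The read-out was the minimum fungicidal concentration (MFC).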

Escherichia coli = experiment: Antibacterial activity against Escherichia coli ATCC 25922 at pH 7 by CLSI M26A method; assay type: functional; method in brief: as §1
[4] = Cytotoxicity against mouse L929 cells after 1 hr at pH 7 by Dojindo cell proliferation assay; assay type: cell-based; method in brief: as §2

Compound: CC[N+](C)(C)CC1(C)COC(=O)N1Cl.[Cl-] (configuration not stated)
- selectivity ratio [1]: 78
- selectivity ratio [2]: 28
- MBC (Staphylococcus aureus): 4 µg/mL
- CC50 at 1 h [3]: 860 µM
- MFC (Candida albicans): 8 µg/mL
- MBC (Escherichia coli): 2 µg/mL

Compound: CCC[N+](C)(C)CC1(C)COC(=O)N1Cl.[Cl-] (configuration not stated)
- selectivity ratio [1]: 122
- selectivity ratio [2]: 31
- MBC (Staphylococcus aureus): 2 µg/mL
- CC50 at 1 h [3]: 900 µM
- MFC (Candida albicans): 8 µg/mL
- MBC (Escherichia coli): 2 µg/mL

Compound: CC1(C[N+]2(C)CCCC2)COC(=O)N1Cl.[Cl-] (configuration not stated)
- selectivity ratio [1]: 76
- selectivity ratio [2]: 19
- MBC (Staphylococcus aureus): 4 µg/mL
- CC50 at 1 h [3]: 1130 µM
- MFC (Candida albicans): 16 µg/mL
- MBC (Escherichia coli): 4 µg/mL

Compound: CC1(CS(=O)(=O)[O-])COC(=O)N1Cl.[Na+] (configuration not stated)
- selectivity ratio [1]: 1.4
- selectivity ratio [2]: 0.25
- CC50 at 1 h [4]: 800 µM
- MBC (Staphylococcus aureus): 128 µg/mL
- MFC (Candida albicans): 1020 µg/mL
- MBC (Escherichia coli): 256 µg/mL

Compound: CC1(C)C(CS(=O)(=O)[O-])OC(=O)N1Cl.[Na+] (configuration not stated)
- selectivity ratio [1]: 2.9
- selectivity ratio [2]: 1
- CC50 at 1 h [4]: 4300 µM
- MBC (Staphylococcus aureus): 512 µg/mL
- MFC (Candida albicans): 1020 µg/mL
- MBC (Escherichia coli): 256 µg/mL

Compound: CC1(CS(=O)(=O)CCS(=O)(=O)[O-])COC(=O)N1Cl.[Na+] (configuration not stated)
- selectivity ratio [1]: 8.5
- selectivity ratio [2]: 1.5
- CC50 at 1 h [4]: 600 µM
- MBC (Staphylococcus aureus): 32 µg/mL
- MFC (Candida albicans): 128 µg/mL
- MBC (Escherichia coli): 16 µg/mL

Compound: CC1(CS(=O)(=O)CCCC(=O)O)COC(=O)N1Cl (configuration not stated)
- selectivity ratio [1]: 14
- CC50 at 1 h [4]: 520 µM
- MBC (Staphylococcus aureus): 8 µg/mL (≈ 26.7 µM)
- MFC (Candida albicans): > 1020 µg/mL
- MBC (Escherichia coli): 16 µg/mL (≈ 53.4 µM)

Compound: CC1(C)C(C[N+](C)(C)C)OC(=O)N1Cl.[Cl-] (configuration not stated)
- selectivity ratio [1]: 7.6
- selectivity ratio [2]: 2.7
- CC50 at 1 h [4]: 690 µM
- MBC (Staphylococcus aureus): 32 µg/mL
- MFC (Candida albicans): 64 µg/mL
- MBC (Escherichia coli): 16 µg/mL

Compound: C[N+]1(C)CCC2(CC1)CN(Cl)C(=O)O2.[Cl-]
- selectivity ratio [1]: 7.9
- selectivity ratio [2]: 0.7
- MBC (Staphylococcus aureus): 32 µg/mL
- CC50 at 1 h [3]: 700 µM
- MFC (Candida albicans): 256 µg/mL
- MBC (Escherichia coli): 16 µg/mL

Compound: CC1(C[N+](C)(C)C)COC(=O)N1Cl.[Cl-] (configuration not stated)
- MBC (Staphylococcus aureus): 4 µg/mL
- MFC (Candida albicans): 16 µg/mL
- MBC (Escherichia coli): 2 µg/mL

Compound: CC1(C)COC(=O)N1Cl
- selectivity ratio [1]: 5.2
- selectivity ratio [2]: 0.02
- CC50 at 1 h [4]: 70 µM
- MBC (Staphylococcus aureus): 4 µg/mL (≈ 26.7 µM)
- MFC (Candida albicans): 512 µg/mL (≈ 3420 µM)
- MBC (Escherichia coli): 1 µg/mL (≈ 6.69 µM)
